Source: ChEMBL document CHEMBL4622977, “A CNS-Targeting Prodrug Strategy for Nuclear Receptor Modulators” (J Med Chem, 2020)
Activity calls are given as the source filed them. The calls are words filed in the database; no cut-off is given here.

Experiments:
[1] = AUC (0.5 to 6 hrs) in C57BL/6 mouse brain assessed as GW3965 level at 9.14 umol/kg, ip by LC-MS/MS analysis; format: ADME, organism-based; parameters: dose 9.14 umol/kg, time 0.5-6 hr, route intraperitoneal; conditions: in vivo, BLD = below limit of detection
Outline: (§1)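 Male wild-type C57BL/6 mice (8−10 weeks, n=3 per time point) received parent drug or equimolar prodrug at […] i.p. in DMSO. Brain and serum were collected at 0.5, 2 and 6 h. Parent acid was quantified by LC-MS/MS against vehicle-tissue standard curves with d₆-sobetirome internal standard. AUC0.5–6 h was computed from the time course; mean ± SEM.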

[2] = AUC (0.5 to 6 hrs) in C57BL/6 mouse serum assessed as GW3965 level at 9.14 umol/kg, ip by LC-MS/MS analysis; format: ADME, organism-based; parameters: time 0.5-6 hr, dose 9.14 umol/kg, route intraperitoneal; conditions: in vivo; outline: as §1
[3] = Prodrug conversion in C57BL/6 mouse brain assessed as GW3965 level at 9.14 umol/kg, ip measured after 1 hr in presence of FAAH inhibitor PF-3845 by LC-MS/MS analysis; format: ADME, organism-based; conditions: in vivo
Outline: (§2)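 Male C57BL/6 mice (n=3) received PF-3845 at 1 mg/kg i.p., then prodrug at […] i.p. 1 h later; comparators received prodrug alone. Vehicle was DMSO. Whole brain was taken 1 h after prodrug and homogenized in water with d₆-sobetirome internal standard. It was extracted with EtOAc/MeCN and parent acid was measured by LC-MS/MS; mean ± SEM, 2-tailed unpaired t test.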

[4] = AUC (0.5 to 6 hrs) in C57BL/6 mouse serum at 9.14 umol/kg, ip by LC-MS/MS analysis; format: ADME, organism-based; parameters: time upper 6 hr, dose 9.14 umol/kg, time lower 0.5 hr, route intraperitoneal; conditions: in vivo; outline: as §1
[5] = mouse, in vivo, ip
in vivo = conditions: C57BL/6, mouse, brain/serum, ip, 9.14 umol/kg
[6] = AUC (0.5 to 6 hrs) in C57BL/6 mouse brain assessed as bexarotene level at 9.14 umol/kg, ip by LC-MS/MS analysis; format: ADME, organism-based; parameters: dose 9.14 umol/kg, time 0.5-6 hr, route intraperitoneal; conditions: in vivo, BLD = below limit of detection; outline: as §1
[7] = AUC (0.5 to 6 hrs) in C57BL/6 mouse serum assessed as bexarotene level at 9.14 umol/kg, ip by LC-MS/MS analysis; format: ADME, organism-based; parameters: dose 9.14 umol/kg, time 0.5-6 hr, route intraperitoneal; conditions: in vivo; outline: as §1
[8] = Prodrug conversion in C57BL/6 mouse brain assessed as bexarotene level at 9.14 umol/kg, ip measured after 1 hr in presence of FAAH inhibitor PF-3845 by LC-MS/MS analysis; format: ADME, organism-based; conditions: in vivo; outline: as §2
[9] = AUC (0.5 to 6 hrs) in C57BL/6 mouse brain assessed as GW7604 level at 9.14 umol/kg, ip by LC-MS/MS analysis; format: ADME, organism-based; parameters: time 0.5-6 hr, dose 9.14 umol/kg, route intraperitoneal; conditions: in vivo; outline: as §1
[10] = AUC (0.5 to 6 hrs) in C57BL/6 mouse serum assessed as GW7604 level at 9.14 umol/kg, ip by LC-MS/MS analysis; format: ADME, organism-based; parameters: time lower 0.5 hr, dose 9.14 umol/kg, time upper 6 hr, route intraperitoneal; conditions: in vivo; outline: as §1
[11] = Brain to serum concentration ratio, Kp of the compound in C57BL/6 mouse assessed as GW7604 level at 9.14 umol/kg, ip by LC-MS/MS analysis; format: ADME, organism-based
Outline: (§3)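 Brain-to-serum ratio Kp was calculated from brain and serum parent-drug AUC0.5–6 h (ng/g*h). These AUCs came from male C57BL/6 mice (n=3 per time point) given parent drug or equimolar prodrug at […] i.p. in DMSO, sampled at 0.5, 2 and 6 h. Parent acid was quantified by LC-MS/MS with d₆-sobetirome internal standard.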

[12] = Prodrug conversion in C57BL/6 mouse brain assessed as GW7604 level at 9.14 umol/kg, ip measured after 1 hr in presence of FAAH inhibitor PF-3845 by LC-MS/MS analysis; format: ADME, organism-based; conditions: in vivo; outline: as §2
[13] = AUC (0.5 to 6 hrs) in C57BL/6 mouse brain assessed as 2-(4-(4-hydroxy-3-isopropyl-5-((4-nitrophenyl)ethynyl)-benzyl)-3,5-dimethylphenoxy)acetic acid level at 9.14 umol/kg, ip by LC-MS/MS analysis; format: ADME, organism-based; parameters: time upper 6 hr, time lower 0.5 hr, dose 9.14 umol/kg, route intraperitoneal; conditions: in vivo; outline: as §1
[14] = AUC (0.5 to 6 hrs) in C57BL/6 mouse serum assessed as 2-(4-(4-hydroxy-3-isopropyl-5-((4-nitrophenyl)ethynyl)-benzyl)-3,5-dimethylphenoxy)acetic acid level at 9.14 umol/kg, ip by LC-MS/MS analysis; format: ADME, organism-based; parameters: time 0.5-6 hr, dose 9.14 umol/kg, route intraperitoneal; conditions: in vivo; outline: as §1
[15] = Brain to serum concentration ratio, Kp of the compound in C57BL/6 mouse assessed as 2-(4-(4-hydroxy-3-isopropyl-5-((4-nitrophenyl)ethynyl)-benzyl)-3,5-dimethylphenoxy)acetic acid level at 9.14 umol/kg, ip by LC-MS/MS analysis; format: ADME, organism-based; outline: as §3
[16] = Prodrug conversion in C57BL/6 mouse brain assessed as 2-(4-(4-hydroxy-3-isopropyl-5-((4-nitrophenyl)ethynyl)-benzyl)-3,5-dimethylphenoxy)acetic acid level at 9.14 umol/kg, ip measured after 1 hr in presence of FAAH inhibitor PF-3845 by LC-MS/MS analysis; format: ADME, organism-based; conditions: in vivo; outline: as §2
Mus musculus [17] = test: In vivo agonist activity at RAR in C57BL/6 mouse assessed upregulation of Adam10 gene expression in brain at 9.14 umol/kg, ip administered once daily for 7 days by Trizol reagent based RT-qPCR analysis; format: functional, organism-based
Outline: (§4)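 Male C57BL/6 mice (n=5) were dosed once daily for 7 days i.p. with parent drug at […], equimolar prodrug, or vehicle. The vehicle was 1:1:8 Kolliphor:NMP:water. Target gene expression was compared between groups per tissue by 2-tailed unpaired t test.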

[18] = Hepatotoxicity in C57BL/6 mouse assessed effect on Rarres2 gene expression at 9.14 umol/kg, ip administered once daily for 7 days by Trizol reagent based RT-qPCR analysis; conditions: in vivo, 168 h
Mus musculus [19] = test: In vivo agonist activity at PPAR in C57BL/6 mouse assessed upregulation of Pgc1-alpha gene expression at 9.14 umol/kg, ip administered once daily for 7 days by Trizol reagent based RT-qPCR analysis; format: functional, organism-based; outline: as §4
[20] = Renal toxicity in C57BL/6 mouse assessed effect on Fasn gene expression in kidney at 9.14 umol/kg, ip administered once daily for 7 days by Trizol reagent based RT-qPCR analysis; format: organism-based; conditions: in vivo, 168 h; outline: as §4
[21] = Prodrug conversion in C57BL/6 mouse brain assessed as [4-(4-hydroxy-3-iodophenoxy)-3,5-diiodophenyl]acetic acid level at 9.14 umol/kg, ip measured after 1 hr in presence of FAAH inhibitor PF-3845 by LC-MS/MS analysis; format: ADME, organism-based; conditions: in vivo; outline: as §2
[22] = AUC (0.5 to 6 hrs) in C57BL/6 mouse brain assessed as [4-(4-hydroxy-3-iodophenoxy)-3,5-diiodophenyl]acetic acid level at 9.14 umol/kg, ip by LC-MS/MS analysis; format: ADME, organism-based; parameters: dose 9.14 umol/kg, time upper 6 hr, time lower 0.5 hr, route intraperitoneal; conditions: in vivo; outline: as §1
[23] = AUC (0.5 to 6 hrs) in C57BL/6 mouse serum assessed as [4-(4-hydroxy-3-iodophenoxy)-3,5-diiodophenyl]acetic acid level at 9.14 umol/kg, ip by LC-MS/MS analysis; format: ADME, organism-based; parameters: dose 9.14 umol/kg, time 0.5-6 hr, route intraperitoneal; conditions: in vivo; outline: as §1
[24] = Brain to serum concentration ratio, Kp of the compound in C57BL/6 mouse assessed as [4-(4-hydroxy-3-iodophenoxy)-3,5-diiodophenyl]acetic acid level at 9.14 umol/kg, ip by LC-MS/MS analysis; format: ADME, organism-based; outline: as §3

Q: With `CNC(=O)Cc1cccc(OCCCN(Cc2cccc(C(F)(F)F)c2Cl)CC(c2ccccc2)c2ccccc2)c1` as the molecule, how does the AUC [1] read?
A: Bld

Q: And the AUC [2]?
A: 155.4 ng·h/g

Q: And the Drug metabolism [3]?
A: Metabolite_Notdetected

Q: With `O=C(O)Cc1cccc(OCCCN(Cc2cccc(C(F)(F)F)c2Cl)CC(c2ccccc2)c2ccccc2)c1` as the molecule, how does the AUC [4] read?
A: 8853 ng·h/g

Q: And the AUC [5]?
A: 1867 ng·h/g

Q: And the Kp (in vivo)?
A: 0.21

Q: Which results are given for `C=C(c1ccc(C(=O)NC)cc1)c1cc2c(cc1C)C(C)(C)CCC2(C)C`?
A: AUC [6]: Bld; AUC [7]: 4.933 ng·h/g; Drug metabolism [8]: Metabolite_Notdetected

Q: Which results are given for `CC/C(=C(\c1ccc(O)cc1)c1ccc(/C=C/C(=O)NC)cc1)c1ccccc1`?
A: AUC [9]: 18.03 ng·h/g; AUC [10]: 17.77 ng·h/g; Kp [11]: 1.01; Drug metabolism [12]: Metabolite_Notdetected

Q: For `CNC(=O)COc1cc(C)c(Cc2cc(C#Cc3ccc([N+](=O)[O-])cc3)c(O)c(C(C)C)c2)c(C)c1`, which AUC [13] is on record?
A: 73.8 ng·h/g

Q: And the AUC [14]?
A: 49.5 ng·h/g

Q: What about the Kp [15] of the same molecule?
A: 1.5

Q: And the Drug metabolism [16]?
A: Metabolite_Notdetected

Q: With `CC1(C)CCSc2ccc(C#Cc3ccc(C(=O)O)cn3)cc21` [TAZAROTENIC ACID] as the molecule, how does the AUC [4] read?
A: 314.5 ng·h/g

Q: And the Activity (Mus musculus [17])?
A: inactive

Q: And the AUC [5]?
A: 38.5 ng·h/g

Q: And the Kp (in vivo)?
A: 0.12

Q: And the Activity [18]?
A: Toxic

Q: For `CCO[C@@H](Cc1ccc(OCCc2ccc(OS(C)(=O)=O)cc2)cc1)C(=O)O` [TESAGLITAZAR], which AUC [4] is on record?
A: 2107 ng·h/g

Q: And the Activity (Mus musculus [19])?
A: inactive

Q: What about the Activity [20] of the same molecule?
A: Toxic

Q: What about the AUC [5] of the same molecule?
A: 7.3 ng·h/g

Q: And the Kp (in vivo)?
A: 0.004

Q: Which results are given for `CNC(=O)Cc1cc(I)c(Oc2ccc(O)c(I)c2)c(I)c1`?
A: Drug metabolism [21]: Metabolite_Detected; AUC [22]: 155.8 ng·h/g; AUC [23]: 4020 ng·h/g; Kp [24]: 0.039

Q: Which AUC [4] does the source give for `CCCc1c(OCCCSc2ccc(CC(=O)O)cc2Cl)ccc2c(C(F)(F)F)noc12` here?
A: 2140 ng·h/g

Q: What about the AUC [5] of the same molecule?
A: 67.35 ng·h/g

Q: And the Kp (in vivo)?
A: 0.03
